From ChEMBL document CHEMBL1153729, “Structurally diverse limonoids from the fruits of Swietenia mahagoni” (2009)
Converted amounts (≈) assume the structure as drawn. The source made the active and inactive calls. The rule behind the calls is not given here.

Tests used:
Nannizzia gypsea = assay: Antifungal activity against Microsporum gypseum ATCC 14683 after 48 hrs; assay type: functional, organism-based
Outline: (§1)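 Fungi grown in Sabouraud dextrose broth with compounds for 48 h at 37 °C. Blank cultures received a limited amount of DMSO. Amphotericin B, dissolved in DMSO, served as the positive control.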

Saccharomyces = assay: Antifungal activity against Saccharomyces sake ATCC 26421 after 48 hrs; assay type: functional, organism-based; outline: as §1
Trichophyton rubrum = assay: Antifungal activity against Trichophyton rubrum ATCC 10218 after 48 hrs; assay type: functional, organism-based; outline: as §1
[1] = system: Staphylococcus epidermidis; assay: Antibacterial activity against Staphylococcus epidermidis ATCC 12228 after 18 hrs; assay type: functional, organism-based
Outline: (§2)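 Bacterial cells suspended in Mueller-Hinton broth at a final density of […]. Incubated aerobically with compounds in DMSO at 37 °C for 18 h, alongside DMSO-only blank cultures and an ofloxacin positive control. MIC taken as the lowest concentration giving complete inhibition of visible growth.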

Shigella flexneri = assay: Antibacterial activity against Shigella flexneri ATCC 12022 after 18 hrs; assay type: functional, organism-based; outline: as §2
Staphylococcus aureus = assay: Antibacterial activity against Staphylococcus aureus ATCC 25923 after 18 hrs; assay type: functional, organism-based; outline: as §2
Escherichia coli = assay: Antibacterial activity against Escherichia coli ATCC 25922 after 18 hrs; assay type: functional, organism-based; outline: as §2
Bacillus subtilis = assay: Antibacterial activity against Bacillus subtilis ATCC 6633 after 18 hrs; assay type: functional, organism-based; outline: as §2
Pseudomonas aeruginosa = assay: Antibacterial activity against Pseudomonas aeruginosa ATCC 14502 after 18 hrs; assay type: functional, organism-based; outline: as §2
Kocuria rhizophila = assay: Antibacterial activity against Micrococcus luteus ATCC 9341 after 18 hrs; assay type: functional; details: for Activity: DC2201; outline: as §2
Candida albicans = assay: Antifungal activity against Candida albicans ATCC 1600 after 48 hrs; assay type: functional, organism-based; outline: as §1

| MIC (Kocuria rhizophila; DC2201, 18 h) [µg/mL] | SMILES | Activity (Nannizzia gypsea) | Activity (Saccharomyces) | Activity (Trichophyton rubrum) | Activity [1] | Activity (Shigella flexneri) | Activity (Staphylococcus aureus) | Activity (Escherichia coli) | Activity (Bacillus subtilis) | Activity (Pseudomonas aeruginosa) | Activity (Candida albicans) | Activity (Kocuria rhizophila) |
| --- | --- | --- | --- | --- | --- | --- | --- | --- | --- | --- | --- | --- |
| 50 (≈ 89.8 µM) | COC(=O)C[C@H]1C(C)(C)[C@H](OC(=O)C(C)C)[C@]2(O)CC3=C4CC(=O)O[C@@H](c5ccoc5)[C@]4(C)CC[C@@H]3[C@@]1(C)C2=O | inactive | inactive | inactive | inactive | inactive | inactive | inactive | inactive | inactive | inactive | – |
| – | CC(=O)O[C@H]1C[C@@H](O)C(C)(C)[C@@H]2C[C@@H](OC(C)=O)[C@]3(C)[C@H](CC[C@@]4(C)[C@H](c5ccoc5)OC(=O)[C@H]5O[C@@]534)[C@@]12C | inactive | inactive | inactive | inactive | inactive | inactive | inactive | inactive | inactive | inactive | inactive |
| – | COC(=O)C[C@H]1C(C)(C)[C@H](OC(C)=O)[C@]2(OC(C)=O)C=C3[C@H]([C@H](OC(C)=O)C[C@]4(C)[C@H]3CC(=O)O[C@H]4c3ccoc3)[C@@]1(C)C2=O | inactive | inactive | inactive | inactive | inactive | inactive | inactive | inactive | inactive | inactive | inactive |
| – | C/C=C(\C)C(=O)O[C@H]1C(C)(C)[C@H](CC(=O)OC)[C@]2(C)C(=O)[C@@]1(O)C=C1C3=CC(=O)O[C@@H](c4ccoc4)[C@]3(C)CC[C@@H]12 | inactive | inactive | inactive | inactive | inactive | inactive | inactive | inactive | inactive | inactive | inactive |
| – | C=C1[C@@H]2CC[C@@]3(C)[C@H](c4ccoc4)OC(=O)C[C@]13O[C@H]1CC(=O)C(C)(C)[C@H](C(O)C(=O)OC)[C@]12C (stereo partly drawn) | inactive | inactive | inactive | inactive | inactive | inactive | inactive | inactive | inactive | inactive | inactive |
| – | CC1(C)[C@H](O)C[C@H](O)[C@]2(C)[C@H]3CC[C@@]4(C)[C@H](c5ccoc5)OC(=O)[C@H]5O[C@]54[C@]3(C)[C@H](O)C[C@@H]12 | inactive | inactive | inactive | inactive | inactive | inactive | inactive | inactive | inactive | inactive | inactive |
| – | C=C1[C@@H]2CC[C@@]3(C)[C@H](c4ccoc4)OC(=O)C[C@]13O[C@H]1CC(=O)C(C)(C)[C@H](CC(=O)OC)[C@]12C | inactive | inactive | inactive | inactive | inactive | inactive | inactive | inactive | inactive | inactive | inactive |
| – | C=C1C2=CC(=O)O[C@@H](c3ccoc3)[C@]2(C)CC[C@@H]1[C@@]1(C)[C@@H](O)CC(=O)C(C)(C)[C@@H]1CC(=O)OC | inactive | inactive | inactive | inactive | inactive | inactive | inactive | inactive | inactive | inactive | inactive |
| – | COC(=O)C[C@H]1C(C)(C)[C@H](OC(C)=O)[C@]2(O)CC3=C4[C@@H](O)C(=O)O[C@@H](c5ccoc5)[C@]4(C)CC[C@@H]3[C@@]1(C)C2=O | inactive | inactive | inactive | inactive | inactive | inactive | inactive | inactive | inactive | inactive | inactive |
| – | COC(=O)C[C@H]1C(C)(C)[C@H](OC(=O)C(C)C)[C@@H]2C=C3[C@H]([C@H](OC(C)=O)C[C@]4(C)[C@H]3CC(=O)O[C@H]4c3ccoc3)[C@@]1(C)C2=O | inactive | inactive | inactive | inactive | inactive | inactive | inactive | inactive | inactive | inactive | inactive |
| – | COC(=O)C[C@H]1C(C)(C)[C@H](OC(C)=O)[C@@H]2C=C3[C@H]([C@H](OC(C)=O)C[C@]4(C)[C@H]3CC(=O)O[C@H]4c3ccoc3)[C@@]1(C)C2=O | inactive | inactive | inactive | inactive | inactive | inactive | inactive | inactive | inactive | inactive | inactive |
| – | COC(=O)C[C@H]1C(C)(C)[C@H](OC(=O)C(C)C)[C@]2(O)C=C3C4=CC(=O)O[C@@H](c5ccoc5)[C@]4(C)CC[C@@H]3[C@@]1(C)C2=O | inactive | inactive | inactive | inactive | inactive | inactive | inactive | inactive | inactive | inactive | inactive |
| – | COC(=O)C[C@H]1C(C)(C)[C@@H](OC(C)=O)[C@@H]2CC3=C4CC(=O)O[C@@H](c5ccoc5)[C@]4(C)CC[C@@H]3[C@@]1(C)C2=O | inactive | inactive | inactive | inactive | inactive | inactive | inactive | inactive | inactive | inactive | inactive |
| – | CC(=O)O[C@H]1C[C@@H](O)C(C)(C)[C@@H]2C[C@@H](O)[C@]3(C)[C@H](CC[C@@]4(C)[C@H](c5ccoc5)OC(=O)[C@H]5O[C@@]534)[C@@]12C | inactive | inactive | inactive | inactive | inactive | inactive | inactive | inactive | inactive | inactive | inactive |
| – | COC(=O)C[C@H]1C(C)(C)C(=O)[C@@H]2CC3C4=CC(=O)O[C@@H](c5ccoc5)[C@]4(C)CC[C@@H]3[C@@]1(C)C2=O (stereo partly drawn) | inactive | inactive | inactive | inactive | inactive | inactive | inactive | inactive | inactive | inactive | inactive |
| – | COC(=O)C[C@H]1C(C)(C)C(=O)[C@@H]2C[C@]3(O)C4=CC(=O)O[C@@H](c5ccoc5)[C@]4(C)CC[C@@H]3[C@@]1(C)C2=O | inactive | inactive | inactive | inactive | inactive | inactive | inactive | inactive | inactive | inactive | inactive |
| – | COC(=O)C[C@H]1C(C)(C)[C@H](OC(=O)c2ccccc2)[C@]2(O)CC3=C4CC(=O)O[C@@H](c5ccoc5)[C@]4(C)CC[C@@H]3[C@@]1(C)C2=O | inactive | inactive | inactive | inactive | inactive | inactive | inactive | inactive | inactive | inactive | inactive |
| – | C/C=C(\C)C(=O)O[C@H]1C(C)(C)[C@H](CC(=O)OC)[C@]2(C)C(=O)[C@@]1(O)CC1=C3[C@@H](O)C(=O)O[C@@H](c4ccoc4)[C@]3(C)CC[C@@H]12 | inactive | inactive | inactive | inactive | inactive | inactive | inactive | inactive | inactive | inactive | inactive |
